H9c2 TAG inh: triacylglycerol accumulation inhibition; inhibition, % at 12.5 µM; actives 0.66% (n = 230,000); H9c2 cells, Nile Red lipid (TAG) fluorescence; cells loaded with 200 µM oleic acid;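 active means pattern-corrected inhibition of lipid staining of at least 50% with the nuclear-stain viability signal not falling by more than 50%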;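 further: 0% = DMSO wells and 100% = triacsin C control wells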
A1 inh: inhibitors of the anti-apoptotic protein A1, read as caspase activation. AID 2462. actives 0.066% (n = 330,000). MEF A1-2A-BIM cells, Caspase-Glo 3/7 luminescence, 3 h; percent of clofoctol response, vehicle zero. caspase activation, % (concentration not given with the values);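 active means over half of replicate activation scores above 10%, or exactly half above 10 with the replicate mean above 10; inconclusive means replicate mean below 10 yet half the replicates above 10; inactive means over half of replicates below 10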
T cruzi inh: T. cruzi replication inhibition; T. cruzi beta-gal in NIH3T3, luminescence, 90 h; inhibition, % (no concentration beside the values); actives 1.4% (n = 300,000); AID 1885;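 active means mean inhibition across valid replicates above about 55%, limit read from the data; inconclusive means mean below that limit but half or more replicates reach it; inactive means mean below it, under half of replicates reach it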;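 further: signal also drops with host cell toxicity which is not excluded here; 0% = plate median of DMSO wells and 100% = zero luminescence signal; higher percent means less beta-gal luminescence so fewer parasites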
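Material: NIH/3T3 host cells with β-galactosidase reporter T. cruzi; Input: 5,000 host fibroblasts per well; Medium: DMEM, 2% fetal bovine serum; Compound: 50 nL DMSO compound solution per well; Schedule: 3 h host attachment, then at least 90 h co-culture; Detection: luminescent β-galactosidase signal after 60 min lysis.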
Calb FLC: affects C. albicans growth with fluconazole; actives 0.57% (n = 300,000); C. albicans CaCi-2 + fluconazole, Alamar Blue growth, 48 h; growth inhibition, % (concentration not given with the values); AID 1979;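 active means growth inhibition above about 58% in most replicates, limit read from the data, passing the limit was not always enough; inconclusive means exactly half the replicates above a set limit; inactive means most replicates below a set limit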;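 further: all wells also contain fluconazole at 8 µg/ml as a sub-toxic cotreatment; 0% = median of DMSO wells and 100% = median of geldanamycin control wells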
CSC inhib: cancer stem cell inhibition; cancer stem cell-like cells viability, luminescence; inhibition, % at 7.5 µM; actives 1.1% (n = 300,000); AID 2717; in the data active means inhibition above about 75%; inconclusive means no clear call, values can overlap the other calls; tested in HMLE shEcad cells
Beta cell apopt: beta cell apoptosis inhibition; INS-1E cytokine-induced death, ATP luminescence, 48 h; percent of positive-control rescue, neutral wells zero; protection from apoptosis, % (test concentration not listed); actives 0.8% (n = 300,000); AID 435005;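 active means Every replicate reaches about 75%, or at least half do and their mean reaches it too, limit read from the data; inconclusive means At least half of replicates reach the limit but their mean does not; inactive means Under half of replicates reach the limit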;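 further: 0% = cytokine-treated negative control wells and 100% = positive control rescue; higher means more ATP so stronger rescue from cytokine killing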
Active calls of the source: *; ? = inconclusive; . = no result given; + = active, no number. Rows were chosen to be rich in hits. Some 3.1% of all compounds tested hit in one or more screens of this group.

SMILES	H9c2 TAG inh	A1 inh	T cruzi inh	Calb FLC	CSC inhib	Beta cell apopt
Cc1cc(C)c2c(=N)c3ccccc3n(CCCCCCCCn3c4ccccc4c(=N)c4c(C)cc(C)nc43)c2n1	53*	.	.	.	.	.
COc1ccc(OC(C)C(=O)NC(C)c2ccccc2)cc1 (stereo not given)	.	0	-10	-5	-1	-3
CCN1CCN(Cc2ccc(NC(=O)c3ccc(C)c(NC(=O)c4cncc(-c5cccs5)c4)c3)cc2C(F)(F)F)CC1	117*	.	.	.	.	.
CCN1CCN(c2ccc(S(=O)(=O)N3CCOCC3)cc2NC(=O)c2ccc(OCC(C)C)cc2)CC1	8	.	.	.	.	.
O=C1C=CC(c2ccccc2)(c2ccccc2)CC1	6	.	.	.	.	.
CCN(C(=O)COC(=O)c1cc(-c2ccccc2)nc2ccc(Br)cc12)C1CCS(=O)(=O)C1 (stereo not given)	2	0	9	8	.	.
CSc1ncc2c(n1)-c1cc(C)ccc1SC2	-8	0	75*	26	.	29
CN(Cc1cccc(Cl)c1)C(=O)C1CCC(=O)N(C2CC2)C1 (stereo not given)	.	1	-1	-6	-16	0
COc1ccccc1NC(=O)/C=C1\SCC(=O)N1C	-7	-5	71*	1	-3	0
Cc1ccc2nc(N(CCCN(C)C)C(=O)CN3C(=O)c4ccccc4C3=O)sc2c1	-2	0	61*	0	-12	2
Cc1nn(CC(=O)N2CCN(c3cccc(C(F)(F)F)c3)CC2)c(=O)c2cccn12	.	-1	-4	-8	-1	.
CCOCCCNC(=O)/C(C#N)=C/c1ccc([N+](=O)[O-])o1	99	1	74*	2	+	2
CCOC(=O)c1ccc(NC(=O)CC2S/C(=N/N=C/c3c[nH]c4ccccc34)NC2=O)cc1 (stereo not given)	.	0	3	22	88*	-6
COc1ccc(OCC(=O)N2c3ccccc3CC2C)c([N+](=O)[O-])c1 (stereo not given)	0	0	.	.	-9	-5
CC(C)Cn1cnc2c(c(-c3ccccc3)c(-c3ccccc3)n2Cc2ccco2)c1=N	11	-1	60*	17	58	56
CCc1c(C)nc2ncnn2c1NCCc1ccc(OC)cc1	.	0	-37	5	47	97*
Cc1ccc(CNC(=O)CCC2CCCN(Cc3cccc4ncccc34)C2)o1 (stereo not given)	-1	0	66*	2	0	-9
COCCN(C(=O)COC(=O)C1CCC(C(C)(C)C)CC1)c1c(N)n(Cc2ccccc2)c(=O)[nH]c1=O (stereo not given)	-25	0	8	3	-4	106*
COc1ccc(OC)c(CNc2ccc3c(c2)CCC3)c1	-16	0	70*	-3	-10	-9
O=C(CCC1N=C2c3ccccc3N=C(SCC(=O)NCC3CCCO3)N2C1=O)NCc1ccc(F)cc1 (stereo not given)	.	3	-14	2	-27	-6
O=C(Nc1ccc(Cl)cc1Cl)c1cccc(N2C(=O)C=CC2=O)c1	-5	14*	?	-2	70	-1
Cc1cccc(N(CC(O)CON=C2c3ccccc3-c3ccccc32)S(C)(=O)=O)c1 (stereo not given)	.	0	60*	-3	5	-2
Cc1ccc2c(c1)c1c(n2CC(O)CNC2CCCC2)CCCC1 (stereo not given)	99*	0	22	-10	8	-20
CCCS(=O)(=O)c1nnnn1-c1cccc(OC)c1	.	2	32	82*	.	-48
c1ccc(CSc2nnc(-c3cccs3)n2Cc2ccco2)cc1	.	0	6	121*	9	-5
SMILES	H9c2 TAG inh	A1 inh	T cruzi inh	Calb FLC	CSC inhib	Beta cell apopt
CCCCCC(=O)Nc1cccc(C2=NOC3(C2)C[C@@H](C(N)=O)N(C(=O)CC(c2ccccc2)c2ccccc2)C3)c1 (stereo not given in full)	10	0	76*	7	18	-2
Cc1ccc(C(C)C)c(OCc2nn(CC(=O)c3ccc(Cl)cc3)c3[n+]2CCCCC3)c1	136	0	86*	17	?	136*
CSc1nc(N)nc2c1ncn2CC(=O)N1CCN(Cc2c(C)cc(C)cc2C)CC1	-11	0	.	.	.	100*
CC(=O)c1cnc(Nc2cccc(Cl)c2Cl)s1	1	-5	13	79*	1	1
COc1ccc(-c2sc3ccccc3c2/C=C/c2ccc(OC)c(OC)c2)cc1	9	1	.	.	.	3
COc1ccc(-c2csc3ncnc(N4CCN(c5ccccc5OC)CC4)c23)cc1	.	0	39	0	22	18
COc1cc(/C=C/C(=O)N2CCCN(C(=O)/C=C/c3cc(OC)c(OC)c(OC)c3)CC2)cc(OC)c1OC	.	-1	5	56	-8	-11
O=[N+]([O-])c1ccc(CS(=O)(=O)c2ncn[nH]2)cc1	.	1	-2	-7	-17	-7
C#CCOCCOCCOCCNc1nc(N2CCN(C(=O)CCCCCCCCCCNC(=O)[C@@H](CCC(=O)O)n3cc(CCCCCN)nn3)CC2)nc(N2CCN(C(=O)CCCCCCCCCCNC(=O)[C@H](CCCCN)n3cc(C[C@@H](C)CC)nn3)CC2)n1	-2	1	.	.	3	7
Cc1c(C2(O)CCCCC2)[nH]c2ccc(C(F)(F)F)cc12	-17	-1	.	.	81*	5
COc1ccc(-c2c[n+]3c(n2-c2ccccc2)CCCCC3)cc1	.	0	?	112*	27	115*
CC(C)n1nccc1NC(=O)COC(=O)c1ccc(NC(N)=O)cc1	3	2	.	.	-4	3
O=C1CCCC(O)=C1Sc1cc(Cl)c(Cl)cc1Cl	6	0	-2	0	-10	0
CCOC(=O)CN1C(=O)CC(c2ccc([N+](=O)[O-])cc2)C1=O (stereo not given)	18	?	2	2	-9	-3
O=[N+]([O-])c1ccc(S(=O)(=O)N2CCN(C3CCN(Cc4ccccc4)CC3)CC2)cc1	.	0	?	6	40	0
COc1cc(C2NC(=S)NC(c3ccccc3)=C2C(C)=O)cc(Cl)c1OCC(=O)O (stereo not given)	.	0	-15	21	-15	-6
Cn1nc(-c2ccc(N3CCCCC3)c(NC(=O)c3ccco3)c2)c2ccccc2c1=O	.	0	66*	9	25	17
FC(F)(F)c1ccccc1N/N=C/c1cccnc1	.	-1	-8	-2	4	-1
COc1cc(/C=C2\C(=O)N(c3ccc(NC(C)=O)cc3)N=C2c2ccccc2)ccc1O	7	-1	-26	16	9	-2
O=C1NC[C@H](Cc2ccc(O)cc2)N(CC2CCCCC2)C1=O	1	0	-2	10	-11	6
COC(=O)c1cc(C)sc1NC(=O)c1cccnc1	.	0	5	110*	8	-8
CC(C)C(=O)NC(c1ccc(Cl)cc1Cl)c1ccc2cccnc2c1O (stereo not given)	.	0	40	6	100*	.
CCCCCn1c(N)c(-c2nc3ccccc3s2)c2c([N+](=O)[O-])nn(C)c(=O)c21	.	-1	59*	-7	35	-3

Bioassay records from PubChem.
